{"source": "ChEMBL document CHEMBL6087468", "about": "“TKK130 is a 3-Hydroxy-Propanamidine (HPA) with Potent Antimalarial In Vivo Activity and a High Barrier to Resistance” (J Med Chem, 2025)", "key": {"Plasmodium falciparum [1]": {"system": "Plasmodium falciparum", "assay": "Antimalarial activity against chloroquine, sulfadoxine, and pyrimethamine-resistant Plasmodium falciparum Dd2 infected in erythrocytes measured after 3 days by HRP2-ELISA analysis", "format": "functional, organism-based", "conditions": "Dd2, Erythrocyte, 72 h; call rule not given here"}, "Plasmodium knowlesi": {"system": "Plasmodium knowlesi", "assay": "Antiplasmodial activity against Plasmodium Knowlesi inhibition of parasite growth measured after 48 hrs incubation by Sybr-green assay", "format": "functional, organism-based"}, "[2]": {"assay": "Cytotoxicity against human HeLa cells assessed as cell viability measured after 24 hrs by neutral red assay", "format": "toxicity, cell-based"}, "Plasmodium falciparum [3]": {"system": "Plasmodium falciparum", "assay": "Induction of resistance development in Plasmodium falciparum Dd2 Pol delta at 2 x 10^9 initial inoculum per flask at 9 nM measured on day 4 by single-step selection assay", "format": "functional, organism-based"}, "Plasmodium falciparum [4]": {"system": "Plasmodium falciparum", "assay": "Antimalarial activity against […] wild type Plasmodium falciparum NF54 assessed as inhibition of parasite growth incubated for 48 hrs by [3H]hypoxanthine incorporation assay", "format": "functional, organism-based"}, "Plasmodium falciparum [5]": {"system": "Plasmodium falciparum", "assay": "Antimalarial activity against multidrug-resistant Plasmodium falciparum Dd2 harboring pfcrt, pfmdr1, pfdhfr, pfdhps mutated loci assessed as inhibition of parasite growth incubated for 48 hrs by [3H]hypoxanthine incorporation assay", "format": "functional, organism-based"}, "Plasmodium falciparum [6]": {"system": "Plasmodium falciparum", "assay": "Antimalarial activity against multidrug-resistant Plasmodium falciparum TM90C2b harboring pfcrt, pfmdr1, pfdhfr, pfdhps and pfcytb-Q0 mutated loci assessed as inhibition of parasite growth incubated for 48 hrs by [3H]hypoxanthine incorporation assay", "format": "functional, organism-based"}, "Hemozoin": {"system": "Hemozoin", "assay": "Inhibition of beta-hematin formation assessed as formation of bis-pyridyl heme complex incubated for 4 to 5 hrs by Nonidet-40 based plate reader assay"}, "[7]": {"assay": "Plasma stability at 37 °C measured as remaining drug at 24 hrs sampled in triplicate (concentration 25 ng/mL 2 (TKK130))", "format": "ADME, cell-free", "conditions": "human, at 25 ng/mL, read-out: Stability", "in_short": "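Fresh EDTA human plasma warmed to 37 °C, spiked to 25 ng/mL (0.5% methanol final), split into three fractions, shaken at 37 °C. Samples at 0, 2, 4, 6, 24, 48 h precipitated with ice-cold acetonitrile containing internal standard; LC–MS/MS. Recovery = analyte/IS area ratio relative to 0 h; triplicate.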"}, "[8]": {"assay": "Metabolic stability in human liver microsomes assessed as intrinsic clearance at 50 ug/ml measured up to 60 mins", "format": "ADME, Microsome", "conditions": "microsomes, 1 h, dose 50 µg/ml", "in_short": "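Pooled human liver microsomes (150 donors) in 0.1 M potassium phosphate buffer pH 7.4, cosolvent method, analyte at 1 μM final; reactions stopped with ice-cold acetonitrile at 0, 15, 30, 45, 60 min; LC–MS/MS. Clint from ke (negative slope of ln peak-area ratio vs time) via t1/2 = ln2/ke; triplicate; no-cofactor negative control and blank run.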"}, "[9]": {"assay": "Microsomal binding in human liver microsomes assessed as unbound fraction […] by Equilibrium dialysis", "format": "ADME, Microsome", "in_short": "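Equilibrium dialysis across 6 kDa regenerated cellulose membrane: donor 1 μM analyte in 0.5 mg/mL pooled HLMs in 0.1 M potassium phosphate buffer, acceptor 0.9% saline, 24 h at 37 °C. Donor diluted 1:20 in 4% BSA, acetonitrile precipitation, LC–MS/MS against matrix calibration curves; fraction bound from volume-corrected equation, unbound = 1 − bound; triplicate.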"}, "[10]": {"assay": "Plasma protein binding in plasma (unknown origin) at 25 ng/ml measured after 24 hrs by dilution method", "format": "ADME, cell-free", "in_short": "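Equilibrium dialysis with donor plasma diluted 1:10 or 1:20 in 0.9% saline, spiked at 25 ng/mL, against 0.9% saline acceptor for 24 h at 37 °C. Concentrations by LC–MS/MS against diluted-plasma calibration curves; unbound fraction (acceptor/donor) back-calculated to undiluted plasma; triplicate; itraconazole reference.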"}, "Plasmodium falciparum [11]": {"system": "Plasmodium falciparum", "assay": "Antimalarial activity against wild type Plasmodium falciparum Dd2 infected in human erythrocytes assessed as inhibition of parasite growth measured after 72 hrs incubation by [3H]hypoxanthine incorporation assay", "format": "functional, organism-based", "conditions": "Dd2, Erythrocyte", "in_short": "(§1)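 Dd2 parent line, and mutants made from it by gene editing or drug selection. Growth inhibition measured by the 72 h [3H]hypoxanthine incorporation assay at Swiss TPH. Values are means of 2 independent biological replicates.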"}, "Plasmodium falciparum [12]": {"system": "Plasmodium falciparum", "assay": "Antimalarial activity against Plasmodium falciparum Dd2 DDD107498 harboring PfeEF2 mutant infected in human erythrocytes assessed as inhibition of parasite growth measured after 72 hrs incubation by [3H]hypoxanthine incorporation assay", "format": "functional, organism-based", "conditions": "Dd2 DDD107498, Erythrocyte", "in_short": "as §1"}, "Plasmodium falciparum [13]": {"system": "Plasmodium falciparum", "assay": "Antimalarial activity against Plasmodium falciparum Dd2 GNF156 harboring Pfcarl-mutant infected in human erythrocytes assessed as inhibition of parasite growth measured after 72 hrs incubation by [3H]hypoxanthine incorporation assay", "format": "functional, organism-based", "conditions": "Dd2 GNF156, Erythrocyte", "in_short": "as §1"}, "Plasmodium falciparum [14]": {"system": "Plasmodium falciparum", "assay": "Antimalarial activity against Plasmodium falciparum Dd2 ELQ300 harboring PfcytB-mutant infected in human erythrocytes assessed as inhibition of parasite growth measured after 72 hrs incubation by [3H]hypoxanthine incorporation assay", "format": "functional, organism-based", "conditions": "Dd2 ELQ300, Erythrocyte", "in_short": "as §1"}, "Plasmodium falciparum [15]": {"system": "Plasmodium falciparum", "assay": "Antimalarial activity against Plasmodium falciparum Dd2 SJ557733 harboring Pfatp4-mutant infected in human erythrocytes assessed as inhibition of parasite growth measured after 72 hrs incubation by [3H]hypoxanthine incorporation assay", "format": "functional, organism-based", "conditions": "Dd2 SJ557733, Erythrocyte", "in_short": "as §1"}, "Plasmodium falciparum [16]": {"system": "Plasmodium falciparum", "assay": "Antimalarial activity against Plasmodium falciparum Dd2 MMV183 harboring PfACoAS-mutant infected in human erythrocytes assessed as inhibition of parasite growth measured after 72 hrs incubation by [3H]hypoxanthine incorporation assay", "format": "functional, organism-based", "conditions": "Dd2 MMV183, Erythrocyte", "in_short": "as §1"}, "Plasmodium berghei [17]": {"system": "Plasmodium berghei", "assay": "In vivo antiplasmodial activity against Plasmodium berghei infected mouse model assessed as mean survival time at 30 mg/kg, po treated 4 times measured at 96 hrs post infection by fluorescence-activated cell sorting (FACS) analysis (reference value: 4 days)", "format": "functional"}, "Plasmodium berghei [18]": {"system": "Plasmodium berghei", "assay": "In vivo antiplasmodial activity against Plasmodium berghei infected mouse model assessed as mean survival time at 10 mg/kg, po treated 4 times measured at 96 hrs post infection by fluorescence-activated cell sorting (FACS) analysis (reference value: 4 days)", "format": "functional"}, "Plasmodium berghei [19]": {"system": "Plasmodium berghei", "assay": "In vivo antiplasmodial activity against Plasmodium berghei infected mouse model assessed as curation rate at 10 mg/kg, po treated 4 times measured at 96 hrs post infection by fluorescence-activated cell sorting (FACS) analysis", "format": "functional"}, "Plasmodium berghei [20]": {"system": "Plasmodium berghei", "assay": "In vivo antiplasmodial activity against Plasmodium berghei infected mouse model assessed as curation rate at 50 mg/kg, po treated 4 times measured at 96 hrs post infection by fluorescence-activated cell sorting (FACS) analysis", "format": "functional"}, "[21]": {"assay": "Cmax in mouse infected with Plasmodium berghei at 10 mg/kg, po", "format": "ADME, organism-based", "conditions": "in vivo", "in_short": "(§2)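 Single oral dose to P. berghei-infected mice, 2 mice per dose group. Blood sampled at 1, 4 and 24 h post-dose as dried blood spots, plus a blank \"0 h\" reading. Spots diluted 1:5 (3, 10 mg/kg) or 1:10 (30 mg/kg), then quantified by LC–MS/MS against a whole-blood calibration of 1.56–800 ng/mL with QCs at three levels.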"}, "[22]": {"assay": "Cmax in mouse infected with Plasmodium berghei at 30 mg/kg, po", "format": "ADME, organism-based", "conditions": "in vivo", "in_short": "as §2"}, "[23]": {"assay": "Tmax in mouse infected with Plasmodium berghei at 10 mg/kg, po", "format": "ADME, organism-based", "conditions": "in vivo", "in_short": "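Infected mice (n = 2 per dose) given a single oral dose of 3, 10 or 30 mg/kg; blood sampled as dried blood spots at 1, 4 and 24 h post-dose, diluted before LC–MS analysis against whole-blood dried-spot calibration (1.56–800 ng/mL) with QCs; tmax from concentration–time profiles.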"}, "[24]": {"assay": "AUC (0 to t) in mouse infected with Plasmodium berghei at 30 mg/kg, po", "format": "ADME, organism-based", "conditions": "in vivo", "in_short": "as §2"}}, "data": [{"smiles": "Cl.N=C(CC(O)c1cc2c(F)cc(F)cc2c2cc(C(F)(F)F)ccc12)Nc1ccc(F)cc1", "note": "(stereo unspecified)", "values": [{"measurement": "IC50", "setting": "Plasmodium falciparum [1]", "value": 3, "unit": "nM"}, {"measurement": "IC50", "setting": "Plasmodium knowlesi", "value": 1, "unit": "nM"}, {"measurement": "IC50 at 24 h", "setting": "[2]", "value": 89300, "unit": "nM"}, {"measurement": "Activity", "setting": "Plasmodium falciparum [3]", "value": "Active; No Subsequent Parasite Growth Observed"}, {"measurement": "IC50", "setting": "Plasmodium falciparum [4]", "value": 11, "unit": "nM"}, {"measurement": "IC50", "setting": "Plasmodium falciparum [5]", "value": 172, "unit": "nM"}, {"measurement": "IC50", "setting": "Plasmodium falciparum [6]", "value": 126, "unit": "nM"}, {"measurement": "IC50", "setting": "Hemozoin", "value": 9400, "unit": "nM"}, {"measurement": "remaining at 24 h, 25 ng/mL", "setting": "[7]", "value": 76.4, "unit": "%"}, {"measurement": "CLint", "setting": "[8]", "value": 1.8, "unit": "µL/min/mg"}, {"measurement": "Activity", "setting": "[9]", "value": 2.6, "unit": "%"}, {"measurement": "fraction unbound at 24 h, 25 ng/ml", "setting": "[10]", "value": 0.004}, {"measurement": "IC50", "setting": "Plasmodium falciparum [11]", "value": 15, "unit": "nM"}, {"measurement": "IC50", "setting": "Plasmodium falciparum [12]", "value": 16, "unit": "nM"}, {"measurement": "IC50", "setting": "Plasmodium falciparum [13]", "value": 7, "unit": "nM"}, {"measurement": "IC50", "setting": "Plasmodium falciparum [14]", "value": 14, "unit": "nM"}, {"measurement": "IC50", "setting": "Plasmodium falciparum [15]", "value": 11, "unit": "nM"}, {"measurement": "IC50", "setting": "Plasmodium falciparum [16]", "value": 13, "unit": "nM"}, {"measurement": "MSD", "setting": "Plasmodium berghei [17]", "value": 30, "unit": "days"}, {"measurement": "MSD", "setting": "Plasmodium berghei [18]", "value": 28, "unit": "days"}, {"measurement": "Activity", "setting": "Plasmodium berghei [19]", "value": 33, "unit": "%"}, {"measurement": "Activity", "setting": "Plasmodium berghei [20]", "value": 100, "unit": "%"}, {"measurement": "Cmax", "setting": "[21]", "value": 599, "unit": "ng/mL"}, {"measurement": "Cmax", "setting": "[22]", "value": 2030, "unit": "ng/mL"}, {"measurement": "Tmax", "setting": "[23]", "value": 4, "unit": "h"}, {"measurement": "AUC(0-t)", "setting": "[24]", "value": 40900, "unit": "ng·h/mL"}]}]}
